Measurements as given in ChEMBL document CHEMBL3124845, “Synthesis, neuronal activity and mechanisms of action of halogenated enaminones” (Eur J Med Chem, 2014).
Activity calls are given as the source filed them. No cut-off for these calls is given here.

Experiments:
Hippocampus [1] = assay: Anticonvulsant activity in Sprague-Dawley rat hippocampus assessed as inhibition of population spike amplitude at 10 uM preincubated for 6 mins followed by compound washout measured after 10 mins by […]; type: functional
Outline: (§1)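 Extracellular recording of population spikes in coronal hippocampal slices from male Sprague-Dawley rats (100–150 g), aCSF 29–31 C. Spike amplitude measured from the positive peak to the negative tip; readings taken in control, 6 min into compound and 10 min after washout. Concentration-response run up to […]; mean and standard error.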

Hippocampus [2] = assay: Anticonvulsant activity in Sprague-Dawley rat hippocampus assessed as inhibition of population spike amplitude at >= 100 uM preincubated for 6 mins followed by compound washout measured after 10 mins by […]; type: functional, tissue-based; outline: as §1
Mus musculus [3] = assay: Anticonvulsant activity in CF1 mouse at 100 to 300 mg/kg, ip after 30 mins; type: functional, organism-based
Outline: (§2)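 Male CF1 mice; compound dissolved or suspended in 30% polyethylene glycol 400, given intraperitoneally at 30, 100 and 300 mg/kg. Protection scored in maximal electroshock and subcutaneous pentylenetetrazole seizure tests, with rotorod for neurotoxicity, read at 30 min and 4 h after dosing.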

[4] = Anticonvulsant activity in Sprague-Dawley rat hippocampus CA1 pyramidal neurons assessed as suppression of EPSC amplitude at 10 uM by voltage-clamp electrophysiology in presence of GABA transaminase inhibitor vigabatrin; type: functional, Pyramidal neuron
Hippocampus [5] = assay: Anticonvulsant activity in Sprague-Dawley rat hippocampus assessed as inhibition of population spike amplitude preincubated for 6 mins followed by compound washout measured after 10 mins by […]; type: functional, tissue-based; outline: as §1
Mus musculus [6] = assay: Anticonvulsant activity in CF1 mouse at <100 mg/kg, ip after 30 mins; type: functional, organism-based; outline: as §2
[7] = Anticonvulsant activity in Sprague-Dawley rat hippocampus CA1 pyramidal neurons assessed as suppression of EPSC amplitude at 10 uM at -60mV holding potential by voltage-clamp electrophysiology relative to control; type: functional, Pyramidal neuron
Outline: (§3)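 Coronal hippocampal slices ([…]) from halothane-anaesthetised male Sprague-Dawley rats (100–150 g), submerged in carbogenated aCSF at 29–31 C, 2–3 mL/min. Blind whole-cell patch of CA1 pyramidal cells with K-gluconate pipette solution (pH 7.3); voltage clamp near rest (60 mV). EPSCs evoked by afferent stimulation; two responses 30 s apart averaged; compound at […].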

Pyramidal neuron = assay: Anticonvulsant activity in Sprague-Dawley rat hippocampus CA1 pyramidal neurons assessed as suppression of EPSC amplitude at 10 uM at -60mV holding potential measured 15 to 20 mins post compound washout by voltage-clamp electrophysiology; type: functional, cell-based; outline: as §3
[8] = Anticonvulsant activity in Sprague-Dawley rat hippocampus CA1 pyramidal neurons assessed as suppression of EPSC amplitude at 10 uM by voltage-clamp electrophysiology in presence of GABA-B receptor antagonist CGP55845; type: functional, Pyramidal neuron
[9] = Anticonvulsant activity in Sprague-Dawley rat hippocampus CA1 pyramidal neurons assessed as suppression of action potential firing frequency at 10 uM by voltage-clamp electrophysiology relative to control; type: functional, Pyramidal neuron; conditions: in the assay text read “current-clamp” for “voltage-clamp”

SMILES	inhibition at 10 µM (Hippocampus [1]) [%]	inhibition (Hippocampus [2])	EC50 (Hippocampus [5]) [µM]	further results
COC(=O)C1C(=O)C=C(Nc2ccc(I)cc2I)CC1c1ccccc1 (stereo not drawn)	8.5	inactive	–	–
CC1CC(=O)C=C(Nc2ccc(Br)cc2Br)C1 (stereo not drawn)	8	inactive	–	–
COC(=O)C1C(=O)C=C(Nc2ccc(Br)cc2Br)CC1C (stereo not drawn)	-25	inactive	–	Activity (Mus musculus [3]): Active
CCOC(=O)C1C(=O)C=C(Nc2ccc(Br)cc2Br)CC1C (stereo not drawn)	-34.7	inactive	1.9	Activity [4]: 3.9%; inhibition (Hippocampus [5]): Dose-dependent effect; Activity (Mus musculus [6]): Active; Activity [7]: 47.5%; Activity (Pyramidal neuron): Active; Activity [8]: 16.6%; Activity [9]: 76.3%
CCOC(=O)C1C(=O)C=C(Nc2ccc(Cl)cc2Cl)CC1C (stereo not drawn)	-24.6	inactive	10	–
O=C1C=C(Nc2ccc(Br)cc2Br)CCC1	-23.7	inactive	–	–
CCOC(=O)C1C(=O)C=C(Nc2ccc(I)cc2I)CC1c1ccccc1 (stereo not drawn)	4	inactive	–	–
COC(=O)C1C(=O)C=C(Nc2ccc(Br)cc2Br)CC1c1ccccc1 (stereo not drawn)	-72.2	inactive	2.1	Activity [4]: 40%; inhibition (Hippocampus [5]): Dose-dependent effect; Activity (Mus musculus [6]): Active; Activity [7]: 31.2%; Activity (Pyramidal neuron): Active; Activity [8]: 16.6%; Activity [9]: 39.2%
CCOC(=O)C1CCC(Nc2ccc(Br)cc2Br)=CC1=O (stereo not drawn)	35	inactive	–	–
CC1(C)CCC(Nc2ccc(Br)cc2Br)=CC1=O	-18.2	inactive	–	–
